Source: ChEMBL document CHEMBL4270599, “Synthesis of a 3'-C-ethynyl-β-d-ribofuranose purine nucleoside library: Discovery of C7-deazapurine analogs as potent antiproliferative nucleosides” (Eur J Med Chem, 2018)

Columns and labels:
HOP-92 = assay: Cytotoxicity against human HOP92 cells after 48 hrs by SRB assay; format: functional; conditions: HOP-92, 48 h
SF-539 [1] = assay: Cytotoxicity against human SF539 cells after 48 hrs by SRB assay; format: functional; conditions: SF-539, 48 h
SK-MEL-28 [2] = assay: Cytotoxicity against human SK-MEL-28 cells after 48 hrs by SRB assay; format: functional; conditions: SK-MEL-28, 48 h
UACC-62 [3] = assay: Cytotoxicity against human UACC62 cells after 48 hrs by SRB assay; format: functional; conditions: UACC-62, 48 h
OVCAR-3 = assay: Cytotoxicity against human OVCAR3 cells after 48 hrs by SRB assay; format: functional; conditions: OVCAR-3, 48 h
MDA-MB-231 = assay: Cytotoxicity against human MDA-MB-231 cells after 48 hrs by SRB assay; format: functional; conditions: MDA-MB-231, 48 h
SF-539 [4] = assay: Growth inhibition of human SF539 cells assessed as cell growth at 10^-8 M incubated for 48 hrs by sulforhodamine B assay relative to control; format: functional; conditions: SF-539, 48 h, read-out: Activity
SNB-19 = assay: Growth inhibition of human SNB19 cells assessed as cell growth at 10^-8 M incubated for 48 hrs by sulforhodamine B assay relative to control; format: functional; conditions: SNB-19, 48 h, read-out: Activity
MDA-MB-435 [5] = assay: Growth inhibition of human MDA-MB-435 cells assessed as cell growth at 10^-8 M incubated for 48 hrs by sulforhodamine B assay relative to control; format: functional; conditions: MDA-MB-435, 48 h, read-out: Activity
UACC-257 = assay: Growth inhibition of human UACC257 cells assessed as cell growth at 10^-8 M incubated for 48 hrs by sulforhodamine B assay relative to control; format: functional; conditions: UACC-257, 48 h, read-out: Activity
NCI-H322M = assay: Growth inhibition of human NCI-H322M cells assessed as cell growth at 10^-7 M incubated for 48 hrs by sulforhodamine B assay relative to control; format: functional; conditions: read-out: Activity
HCT-15 = assay: Growth inhibition of human HCT15 cells assessed as cell growth at 10^-7 M incubated for 48 hrs by sulforhodamine B assay relative to control; format: functional; conditions: HCT-15, 48 h, read-out: Activity
786-0 = assay: Growth inhibition of human 786-0 cells assessed as cell growth at 10^-7 M incubated for 48 hrs by sulforhodamine B assay relative to control; format: functional; conditions: 786-0, 48 h, read-out: Activity
MCF7 = assay: Growth inhibition of human MCF7 cells assessed as cell growth at 10^-7 M incubated for 48 hrs by sulforhodamine B assay relative to control; format: functional; conditions: MCF7, 48 h, read-out: Activity
HOP-62 = assay: Growth inhibition of human HOP62 cells assessed as cell growth at 10^-6 M incubated for 48 hrs by sulforhodamine B assay relative to control; format: functional; conditions: HOP-62, 48 h, read-out: Activity
KM12 [6] = assay: Growth inhibition of human KM12 cells assessed as cell growth at 10^-6 M incubated for 48 hrs by sulforhodamine B assay relative to control; format: functional; conditions: KM12, 48 h, read-out: Activity
MDA-MB-435 [7] = assay: Growth inhibition of human MDA-MB-435 cells assessed as cell growth at 10^-6 M incubated for 48 hrs by sulforhodamine B assay relative to control; format: functional; conditions: MDA-MB-435, 48 h, read-out: Activity
SK-MEL-5 = assay: Growth inhibition of human SK-MEL-5 cells assessed as cell growth at 10^-6 M incubated for 48 hrs by sulforhodamine B assay relative to control; format: functional; conditions: SK-MEL-5, 48 h, read-out: Activity
OVCAR-5 [8] = assay: Growth inhibition of human OVCAR5 cells assessed as cell growth at 10^-6 M incubated for 48 hrs by sulforhodamine B assay relative to control; format: functional; conditions: OVCAR-5, 48 h, read-out: Activity
A498 = assay: Growth inhibition of human A498 cells assessed as cell growth at 10^-6 M incubated for 48 hrs by sulforhodamine B assay relative to control; format: functional; conditions: A498, 48 h, read-out: Activity
RXF 393 = assay: Growth inhibition of human RXF393 cells assessed as cell growth at 10^-6 M incubated for 48 hrs by sulforhodamine B assay relative to control; format: functional; conditions: RXF 393, 48 h, read-out: Activity
DU-145 = assay: Growth inhibition of human DU145 cells assessed as cell growth at 10^-6 M incubated for 48 hrs by sulforhodamine B assay relative to control; format: functional; conditions: DU-145, 48 h, read-out: Activity
MOLT-4 = assay: Growth inhibition of human MOLT4 cells assessed as cell growth at 10^-5 M incubated for 48 hrs by sulforhodamine B assay relative to control; format: functional; conditions: MOLT-4, 48 h, read-out: Activity
SK-MEL-28 [9] = assay: Growth inhibition of human SK-MEL-28 cells assessed as cell growth at 10^-5 M incubated for 48 hrs by sulforhodamine B assay relative to control; format: functional; conditions: SK-MEL-28, 48 h, read-out: Activity
OVCAR-5 [10] = assay: Growth inhibition of human OVCAR5 cells assessed as cell growth at 10^-5 M incubated for 48 hrs by sulforhodamine B assay relative to control; format: functional; conditions: OVCAR-5, 48 h, read-out: Activity
TK-10 = assay: Growth inhibition of human TK10 cells assessed as cell growth at 10^-5 M incubated for 48 hrs by sulforhodamine B assay relative to control; format: functional; conditions: TK-10, 48 h, read-out: Activity
SR = assay: Growth inhibition of human SR cells assessed as cell growth at 10^-4 M incubated for 48 hrs by sulforhodamine B assay relative to control; format: functional; conditions: read-out: Activity
KM12 [11] = assay: Growth inhibition of human KM12 cells assessed as cell growth at 10^-4 M incubated for 48 hrs by sulforhodamine B assay relative to control; format: functional; conditions: KM12, 48 h, read-out: Activity
SW-620 = assay: Growth inhibition of human SW620 cells assessed as cell growth at 10^-4 M incubated for 48 hrs by sulforhodamine B assay relative to control; format: functional; conditions: SW-620, 48 h, read-out: Activity
UACC-62 [12] = assay: Growth inhibition of human UACC62 cells assessed as cell growth at 10^-8 M incubated for 48 hrs by sulforhodamine B assay relative to control; format: functional; conditions: UACC-62, 48 h, read-out: Activity
HUVEC = assay: Antiproliferative activity against HUVEC cells after 4 days by Coulter counter method; format: cell-based; conditions: Homo sapiens, 96 h
Summary of the method: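 Primary HUVEC, primary HMVEC-d and the HMEC-1 line seeded at 20,000 cells/well in gelatin-coated plates in EC growth medium (EGM2). After overnight incubation, 5-fold compound dilutions added. Cells proliferated four days with compound, then trypsinized and counted by Coulter counter to derive IC₅₀.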

[13] = read-out: pLC50 (the source's name) (converted)
[14] = read-out: LC50 (the source's name)

## C#C[C@@]1(O)[C@@H](CO)O[C@@H](n2ccc3c(N)ncnc32)[C@@H]1O
HOP-92; read-out: TGI
  TGI: 5.56 µM
HOP-92; read-out: pGI50 (converted)
  GI50: 2.04 µM
HOP-92; [13]
  CC50: 22.9 µM
HOP-92; read-out: pTGI (converted)
  TGI: 5.62 µM
SF-539 [1]; [14]
  CC50: 11.6 µM
SF-539 [1]; read-out: TGI
  TGI: 4.44 µM
SF-539 [1]; read-out: pGI50 (converted)
  GI50: 1.91 µM
SF-539 [1]; [13]
  CC50: 11.7 µM
SF-539 [1]; read-out: pTGI (converted)
  TGI: 4.47 µM
SK-MEL-28 [2]; [14]
  CC50: > 100 µM
SK-MEL-28 [2]; read-out: TGI
  TGI: 20.2 µM
SK-MEL-28 [2]; read-out: pGI50 (converted)
  GI50: 3.98 µM
SK-MEL-28 [2]; read-out: pTGI (converted)
  TGI: 20 µM
UACC-62 [3]; read-out: TGI
  TGI: 4.48 µM
UACC-62 [3]; read-out: pGI50 (converted)
  GI50: 1.78 µM
UACC-62 [3]; [13]
  CC50: 19.5 µM
UACC-62 [3]; read-out: pTGI (converted)
  TGI: 4.47 µM
OVCAR-3; read-out: TGI
  TGI: 12 µM
OVCAR-3; read-out: pGI50 (converted)
  GI50: 2.95 µM
OVCAR-3; [13]
  CC50: > 100 µM
OVCAR-3; read-out: pTGI (converted)
  TGI: 12 µM
MDA-MB-231; read-out: TGI
  TGI: 5.89 µM
MDA-MB-231; read-out: pGI50 (converted)
  GI50: 1.51 µM
MDA-MB-231; [13]
  CC50: 83.2 µM
MDA-MB-231; read-out: pTGI (converted)
  TGI: 5.89 µM
SF-539 [4]
  growth at 0.01 µM: 92%
SNB-19
  growth at 0.01 µM: 99%
MDA-MB-435 [5]
  growth at 0.01 µM: 92%
UACC-257
  growth at 0.01 µM: 100%
NCI-H322M
  growth at 0.1 µM: 94%
HCT-15
  growth at 0.1 µM: 93%
786-0
  growth at 0.1 µM: 92%
MCF7
  growth at 0.1 µM: 73%
HOP-62
  growth at 1 µM: 77%
KM12 [6]
  growth at 1 µM: 67%
MDA-MB-435 [7]
  growth at 1 µM: 73%
SK-MEL-5
  growth at 1 µM: 85%
OVCAR-5 [8]
  growth at 1 µM: 106%
A498
  growth at 1 µM: 80%
RXF 393
  growth at 1 µM: 88%
DU-145
  growth at 1 µM: 34%
MOLT-4
  growth at 10 µM: 2%
SK-MEL-28 [9]
  growth at 10 µM: 21%
OVCAR-5 [10]
  growth at 10 µM: -8%
TK-10
  growth at 10 µM: -2%
SR
  growth at 100 µM: 11%
KM12 [11]
  growth at 100 µM: -52%
SW-620
  growth at 100 µM: -45%
UACC-62 [12]
  growth at 0.01 µM: 97%

## C#C[C@@]1(O)[C@@H](CO)O[C@@H](n2cc(I)c3c(N)ncnc32)[C@@H]1O
HOP-92; read-out: GI50
  GI50: 0.025 to 0.217 µM
HOP-92; [14]
  CC50: > 100 µM
HOP-92; read-out: TGI
  TGI: 0.991 to 4.98 µM
SF-539 [1]; read-out: GI50
  GI50: 0.304 to 0.471 µM
SF-539 [1]; [14]
  CC50: 28.6 to 31.3 µM
SF-539 [1]; read-out: TGI
  TGI: 2.18 to 2.98 µM
SK-MEL-28 [2]; read-out: GI50
  GI50: 1.56 to 2.46 µM
SK-MEL-28 [2]; read-out: TGI
  TGI: 9.27 to 14 µM
SK-MEL-28 [2]; [13]
  CC50: > 100 µM
UACC-62 [3]; read-out: GI50
  GI50: 0.573 to 0.659 µM
UACC-62 [3]; [14]
  CC50: 6.63 to 24.5 µM
UACC-62 [3]; read-out: TGI
  TGI: 2.38 to 3.23 µM
OVCAR-3; read-out: GI50
  GI50: 0.321 to 0.427 µM
OVCAR-3; [14]
  CC50: > 100 µM
MDA-MB-231; read-out: GI50
  GI50: 0.168 to 0.204 µM
MDA-MB-231; [14]
  CC50: > 100 µM
MDA-MB-231; read-out: TGI
  TGI: > 100 µM
MDA-MB-231; read-out: pTGI (converted)
  TGI: > 100 µM
SF-539 [4]
  growth at 0.01 µM: 89 to 102%
SNB-19
  growth at 0.01 µM: 88 to 92%
MDA-MB-435 [5]
  growth at 0.01 µM: 83 to 93%
UACC-257
  growth at 0.01 µM: 89 to 91%
NCI-H322M
  growth at 0.1 µM: 69 to 82%
HCT-15
  growth at 0.1 µM: 51 to 60%
786-0
  growth at 0.1 µM: 72 to 79%
MCF7
  growth at 0.1 µM: 18 to 25%
HOP-62
  growth at 1 µM: 33 to 61%
KM12 [6]
  growth at 1 µM: 25 to 27%
MDA-MB-435 [7]
  growth at 1 µM: 34 to 46%
SK-MEL-5
  growth at 1 µM: 14 to 26%
OVCAR-5 [8]
  growth at 1 µM: 43 to 64%
A498
  growth at 1 µM: 1 to 29%
RXF 393
  growth at 1 µM: 26 to 34%
DU-145
  growth at 1 µM: 19 to 26%
OVCAR-5 [10]
  growth at 10 µM: 2 to 6%
KM12 [11]
  growth at 100 µM: 3 to 9%
SW-620
  growth at 100 µM: 3%
UACC-62 [12]
  growth at 0.01 µM: 95%
HUVEC
  IC50: 0.0099 µM
